Source: ChEMBL document CHEMBL4251703, “Linker Variation and Structure-Activity Relationship Analyses of Carboxylic Acid-based Small Molecule STAT3 Inhibitors” (ACS Med Chem Lett, 2018)
Values after ≈ are worked out from the molar mass of the structure shown. Active and inactive are the calls of the source. The calls are words filed in the database; no cut-off is given here.

Legend:
[1] = Solubility of the compound in PBS at pH 7.4; format: physicochemical
Procedure, shortened: (§1)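 Aqueous solubility was determined in pH 7.4 PBS and in pH 6.8 buffered simulated intestinal fluid, reported in μg/mL.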

[2] = Solubility of the compound in simulated intestinal fluid at pH 6.8; format: physicochemical; procedure, shortened: as §1
[3] = Half life in human liver microsomes; format: ADME, microsome
[4] = Half life in mouse liver microsomes; format: ADME, microsome
[5] = target: Signal transducer and activator of transcription 3 (Homo sapiens) (UniProt P40763); test: Inhibition of STAT3 in human MDA-MB-231 cells assessed as reduction in p-STAT3(Y705) level at 5 uM after 1 to 24 hrs by immunoblot analysis; format: cell-based
[6] = target: Signal transducer and activator of transcription 3 (Homo sapiens) (UniProt P40763); test: Inhibition of STAT3 in human MDA-MB-468 cells assessed as reduction in p-STAT3(Y705) level at 5 uM after 1 to 24 hrs by immunoblot analysis; format: cell-based
[7] = system: MDA-MB-231; test: Cytotoxicity against human MDA-MB-231 cells harboring active STAT3 assessed as decrease in cell viability up to 10 uM after 72 hrs by CyQuant dye based assay; format: functional
Procedure, shortened: (§2)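 Cells were grown in 96-well format and treated once with 0–10 μM compound for 72 h. Viable cells were quantified by CyQuant proliferation assay and plotted as % viability against concentration. Data are mean ± SD of three independent determinations.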

[8] = system: MDA-MB-468; test: Cytotoxicity against human MDA-MB-468 cells harboring active STAT3 assessed as decrease in cell viability up to 10 uM after 72 hrs by CyQuant dye based assay; format: functional; procedure, shortened: as §2
[9] = system: MDA-MB-231; test: Cytotoxicity against human MDA-MB-231 cells harboring active STAT3 assessed as decrease in cell viability up to 5 uM after 72 hrs by trypan blue exclusion based phase-contrast microscopy; format: functional
[10] = system: MCF7; test: Cytotoxicity against human MCF7 cells assessed as decrease in cell viability up to 10 uM after 72 hrs by CyQuant dye based assay; format: functional; procedure, shortened: as §2
[11] = target: Signal transducer and activator of transcription 3 (Mus musculus) (UniProt P42227); test: (§3) Inhibition of STAT3 DNA binding activity in mouse NIH/3T3 nuclear extract preincubated for 30 mins followed by [32P]hSIE addition measured after 30 mins by electrophoretic mobility shift assay
Procedure, shortened: (§4)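 STAT3 DNA-binding was measured by EMSA using nuclear extracts of equal total protein from v-Src-transformed fibroblasts containing activated STAT3. Extracts were preincubated for 30 min with 0–100 μM compound, then incubated with radiolabeled hSIE probe.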

[12] = target: Signal transducer and activator of transcription 3 (Homo sapiens) (UniProt P40763); test: Inhibition of STAT3 in human MDA-MB-231 cells assessed as reduction in p-STAT3(Y705) level at 10 uM after 1 hr by immunoblot analysis; format: cell-based
[13] = system: MDA-MB-231; test: Anticlonogenic activity against human MDA-MB-231 cells up to 3 uM after 4 hrs by crystal violet staining based assay; format: functional, cell-based
Procedure, shortened: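 Single-cell cultures of MDA-MB-231 cells were treated once and cultured until large colonies were visible. Colonies were then stained with crystal violet, counted and plotted.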

[14] = system: MDA-MB-231; test: Antimigratory activity against human MDA-MB-231 cells at 8 uM after 22 to […] hrs by inverted fluorescence microscope; format: functional, cell-based
Procedure, shortened: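 Confluent MDA-MB-231 cultures were wounded and treated once with or without 8 μM compound. Migration into the denuded area was followed over 23 h and imaged. Controls received 0.05% DMSO.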

[15] = target: Signal transducer and activator of transcription 3 (Homo sapiens) (UniProt P40763); test: Inhibition of STAT3 DNA binding activity in human MDA-MB-231 nuclear extract at 10 uM after 3 hrs by electrophoretic mobility shift assay
Procedure, shortened: (§5)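 MDA-MB-231 breast cancer cells were exposed to 10 μM compound for 1, 3 or 24 h. Nuclear extracts of equal total protein were then assayed for STAT3 DNA-binding by EMSA.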

[16] = target: Signal transducer and activator of transcription 3 (Homo sapiens) (UniProt P40763); test: Inhibition of STAT3 DNA binding activity in human MDA-MB-231 nuclear extract at 10 uM after 1 hr by electrophoretic mobility shift assay; procedure, shortened: as §5
[17] = target: Signal transducer and activator of transcription 3 (Homo sapiens) (UniProt P40763); test: Inhibition of STAT3 DNA binding activity in human MDA-MB-231 nuclear extract at 10 uM after 24 hrs by electrophoretic mobility shift assay; procedure, shortened: as §5
[18] = target: Signal transducer and activator of transcription 3 (Homo sapiens) (UniProt P40763); test: Inhibition of STAT3 DNA binding activity in human MDA-MB-468 nuclear extract at 5 uM after 3 to 24 hrs by electrophoretic mobility shift assay
Procedure, shortened: (§6)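 MDA-MB-468 cells received 5 μM compound for 3 or 24 h. STAT3 DNA-binding in nuclear extracts of equal total protein was then analysed by EMSA.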

[19] = target: Signal transducer and activator of transcription 3 (Homo sapiens) (UniProt P40763); test: Inhibition of STAT3 in human C8161 cells assessed as reduction in p-STAT3(Y705) level at 10 to 20 uM after 1 to 3 hrs by immunoblot analysis; format: cell-based
[20] = target: Signal transducer and activator of transcription 3 (Homo sapiens) (UniProt P40763); test: Inhibition of STAT3 in human 1205 Lu cells assessed as reduction in p-STAT3(Y705) level at 10 to 20 uM after 1 to 3 hrs by immunoblot analysis; format: cell-based
[21] = target: Signal transducer and activator of transcription 3 (Homo sapiens) (UniProt P40763); test: Inhibition of STAT3 in human UACC-903 cells assessed as reduction in p-STAT3(Y705) level at 10 to 20 uM after 1 to 3 hrs by immunoblot analysis; format: cell-based
[22] = organism: Homo sapiens; test: Cytotoxicity against human C8161 cells harboring active STAT3 assessed as decrease in cell viability up to 20 uM after 48 hrs by MTT assay; format: functional, cell-based
[23] = organism: Homo sapiens; test: Cytotoxicity against human 1205 Lu cells harboring active STAT3 assessed as decrease in cell viability up to 20 uM after 48 hrs by MTT assay; format: functional, cell-based
[24] = organism: Homo sapiens; test: Cytotoxicity against human C81-61 cells harboring active STAT3 assessed as decrease in cell viability up to 20 uM after 48 hrs by MTT assay; format: functional, cell-based
[25] = Apparent permeability of the compound from apical to basolateral side in human Caco2 cells; format: ADME, cell-based; conditions: Caco-2
[26] = target: Signal transducer and activator of transcription 3 (Homo sapiens) (UniProt P40763); test: Inhibition of STAT3 DNA binding activity in human MDA-MB-468 nuclear extract at 5 uM after 24 hrs by electrophoretic mobility shift assay; procedure, shortened: as §6
[27] = target: Tyrosine-protein kinase JAK2 (Homo sapiens) (UniProt O60674); test: Inhibition of JAK2 phosphorylation in human MDA-MB-231 cells at 5 uM after 24 hrs by immunoblot analysis; format: cell-based
[28] = target: Proto-oncogene tyrosine-protein kinase Src (Homo sapiens) (UniProt P12931); test: Inhibition of SRC phosphorylation in human MDA-MB-231 cells at 5 uM after 24 hrs by immunoblot analysis; format: cell-based
[29] = target: Mitogen-activated protein kinase; ERK1/ERK2 (Homo sapiens) (UniProt P27361+P28482); test: Inhibition of ERK1/2 phosphorylation in human MDA-MB-231 cells at 5 uM after 24 hrs by immunoblot analysis; format: cell-based
[30] = target: Signal transducer and activator of transcription 3 (Mus musculus, UniProt P42227); test: as §3; procedure, shortened: as §4
[31] = Cytotoxicity against human AR7119 cells assessed as decrease in cell viability up to 20 uM after 48 hrs by MTT assay; format: cell-based

Sequence of Signal transducer and activator of transcription 3 (Homo sapiens) (P40763 whole entry): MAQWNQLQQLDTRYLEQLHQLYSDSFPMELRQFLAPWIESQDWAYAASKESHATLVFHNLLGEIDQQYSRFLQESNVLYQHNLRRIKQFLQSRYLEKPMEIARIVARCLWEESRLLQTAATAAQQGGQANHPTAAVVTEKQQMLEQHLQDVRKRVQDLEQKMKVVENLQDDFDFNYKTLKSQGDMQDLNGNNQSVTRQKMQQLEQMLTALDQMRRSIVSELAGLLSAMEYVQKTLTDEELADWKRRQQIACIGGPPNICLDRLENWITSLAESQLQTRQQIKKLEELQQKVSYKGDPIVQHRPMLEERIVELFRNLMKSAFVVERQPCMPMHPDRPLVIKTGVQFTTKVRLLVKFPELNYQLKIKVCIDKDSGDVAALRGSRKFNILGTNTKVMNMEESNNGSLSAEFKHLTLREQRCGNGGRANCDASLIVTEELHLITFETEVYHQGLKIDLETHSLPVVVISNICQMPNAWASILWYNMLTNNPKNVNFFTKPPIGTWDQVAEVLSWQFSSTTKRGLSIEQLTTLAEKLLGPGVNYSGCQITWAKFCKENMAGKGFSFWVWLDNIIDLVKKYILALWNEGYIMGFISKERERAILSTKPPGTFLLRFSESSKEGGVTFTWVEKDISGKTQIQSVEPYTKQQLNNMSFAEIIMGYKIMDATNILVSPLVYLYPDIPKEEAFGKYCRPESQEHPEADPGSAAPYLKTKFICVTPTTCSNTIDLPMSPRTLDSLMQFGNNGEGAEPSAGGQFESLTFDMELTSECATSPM
Sequence of Signal transducer and activator of transcription 3 (Mus musculus) (P42227 whole entry): as the sequence (P40763 whole entry) above, with E760D counted along it
Sequence of Signal transducer and activator of transcription 3 (P42227 whole entry): as the sequence (P40763 whole entry) above, with E760D counted along it
Sequence of Proto-oncogene tyrosine-protein kinase Src (Homo sapiens) (P12931 2-536 limits assumed): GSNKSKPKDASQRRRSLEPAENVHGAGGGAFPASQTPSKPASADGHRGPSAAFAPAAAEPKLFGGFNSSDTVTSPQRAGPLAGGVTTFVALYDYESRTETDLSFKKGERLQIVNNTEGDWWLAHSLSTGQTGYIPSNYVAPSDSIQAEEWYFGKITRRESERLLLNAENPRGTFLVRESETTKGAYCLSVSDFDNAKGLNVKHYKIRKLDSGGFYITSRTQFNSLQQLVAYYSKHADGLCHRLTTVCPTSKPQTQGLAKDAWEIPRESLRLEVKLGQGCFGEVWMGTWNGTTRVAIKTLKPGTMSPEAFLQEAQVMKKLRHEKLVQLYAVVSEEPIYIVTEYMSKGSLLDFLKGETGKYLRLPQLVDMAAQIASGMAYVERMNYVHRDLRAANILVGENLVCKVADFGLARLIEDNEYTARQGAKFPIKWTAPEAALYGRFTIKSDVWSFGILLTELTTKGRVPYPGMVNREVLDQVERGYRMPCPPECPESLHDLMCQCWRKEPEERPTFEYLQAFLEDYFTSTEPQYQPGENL
Sequence of Mitogen-activated protein kinase; ERK1/ERK2 (Homo sapiens) (P27361 whole entry, looked up): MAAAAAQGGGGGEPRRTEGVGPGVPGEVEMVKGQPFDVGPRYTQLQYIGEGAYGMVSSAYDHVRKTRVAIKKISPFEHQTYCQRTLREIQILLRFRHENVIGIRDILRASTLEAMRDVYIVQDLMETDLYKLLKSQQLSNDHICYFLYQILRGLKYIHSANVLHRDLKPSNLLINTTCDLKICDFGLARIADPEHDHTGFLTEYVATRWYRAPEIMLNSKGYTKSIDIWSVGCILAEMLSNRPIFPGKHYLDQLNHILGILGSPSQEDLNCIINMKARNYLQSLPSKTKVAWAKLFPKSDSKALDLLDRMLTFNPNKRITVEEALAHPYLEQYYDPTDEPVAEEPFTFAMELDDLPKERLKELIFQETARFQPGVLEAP
Sequence of Mitogen-activated protein kinase; ERK1/ERK2 (Homo sapiens) (P28482 whole entry, looked up): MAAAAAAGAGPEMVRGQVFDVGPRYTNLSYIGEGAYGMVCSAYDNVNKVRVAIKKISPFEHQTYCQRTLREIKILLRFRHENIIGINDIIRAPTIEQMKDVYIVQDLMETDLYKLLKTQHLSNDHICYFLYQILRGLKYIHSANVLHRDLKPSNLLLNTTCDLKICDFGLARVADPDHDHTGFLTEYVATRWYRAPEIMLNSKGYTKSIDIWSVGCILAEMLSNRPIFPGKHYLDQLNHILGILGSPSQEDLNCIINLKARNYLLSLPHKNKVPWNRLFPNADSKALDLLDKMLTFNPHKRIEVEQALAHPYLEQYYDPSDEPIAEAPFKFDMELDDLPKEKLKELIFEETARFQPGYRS
Sequence of Tyrosine-protein kinase JAK2 (Homo sapiens) (O60674 whole entry): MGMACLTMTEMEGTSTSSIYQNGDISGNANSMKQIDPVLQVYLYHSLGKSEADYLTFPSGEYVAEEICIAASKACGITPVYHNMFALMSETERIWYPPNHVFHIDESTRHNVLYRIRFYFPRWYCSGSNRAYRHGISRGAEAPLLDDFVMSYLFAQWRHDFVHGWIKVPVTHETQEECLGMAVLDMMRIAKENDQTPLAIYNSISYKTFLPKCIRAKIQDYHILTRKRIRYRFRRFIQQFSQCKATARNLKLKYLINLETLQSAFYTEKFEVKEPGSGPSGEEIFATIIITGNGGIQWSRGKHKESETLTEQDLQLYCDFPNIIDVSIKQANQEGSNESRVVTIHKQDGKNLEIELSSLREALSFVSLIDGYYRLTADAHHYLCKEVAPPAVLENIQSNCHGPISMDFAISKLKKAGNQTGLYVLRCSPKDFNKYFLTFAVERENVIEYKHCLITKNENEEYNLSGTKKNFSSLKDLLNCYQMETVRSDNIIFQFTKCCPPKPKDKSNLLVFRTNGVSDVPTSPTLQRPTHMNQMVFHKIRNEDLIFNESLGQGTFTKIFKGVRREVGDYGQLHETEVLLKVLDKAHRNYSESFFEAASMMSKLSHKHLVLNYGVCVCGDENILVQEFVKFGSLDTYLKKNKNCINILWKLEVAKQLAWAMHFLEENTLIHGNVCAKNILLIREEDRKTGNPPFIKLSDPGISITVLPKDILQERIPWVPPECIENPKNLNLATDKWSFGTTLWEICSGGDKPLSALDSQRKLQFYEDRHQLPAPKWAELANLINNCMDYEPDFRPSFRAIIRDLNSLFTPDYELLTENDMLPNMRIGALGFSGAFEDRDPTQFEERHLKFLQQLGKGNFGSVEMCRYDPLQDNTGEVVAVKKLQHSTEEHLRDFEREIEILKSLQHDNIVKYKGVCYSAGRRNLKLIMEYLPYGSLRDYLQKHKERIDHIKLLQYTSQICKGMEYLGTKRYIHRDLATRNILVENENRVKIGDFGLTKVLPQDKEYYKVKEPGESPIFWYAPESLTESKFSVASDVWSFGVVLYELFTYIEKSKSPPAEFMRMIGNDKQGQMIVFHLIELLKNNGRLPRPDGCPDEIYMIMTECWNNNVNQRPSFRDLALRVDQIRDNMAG

CN(CC(=O)N(Cc1ccc(C2CCCCC2)cc1)c1ccc(C(=O)O)cc1)S(=O)(=O)c1c(F)c(F)c(F)c(F)c1F
solubility [1]: 7.6 µg/mL (≈ 12.4 µM)
solubility [2]: 14 µg/mL (≈ 22.9 µM)
half-life [3]: ≥ 17 min
half-life [4]: ≥ 17 min

C[C@H](C(=O)N(Cc1ccc(C2CCCCC2)cc1)c1ccc(C(=O)O)cc1F)N(C)S(=O)(=O)c1c(F)c(F)c(F)c(F)c1F
p-STAT3(Y705) reduction (qualitative call) [5]: Active
inhibition [6]: Active
Activity [7]: Active
Activity [8]: Active
Activity [9]: Active
Activity [10]: inactive

Cc1cc(C(=O)O)ccc1N(Cc1ccc(C2CCCCC2)cc1)C(=O)CN(C)S(=O)(=O)c1c(F)c(F)c(F)c(F)c1F
inhibition [11]: inactive
inhibition [12]: Active
Activity [7]: Active
Activity [8]: Active
Activity [10]: inactive
Activity [13]: Active
Activity [14]: Active

C[C@H](C(=O)N(Cc1ccc(C2CCCCC2)cc1)c1ccc(C(=O)O)c(O)c1)N(C)S(=O)(=O)c1c(F)c(F)c(F)c(F)c1F [listing 1 of 2 here]
inhibition [11]: Active
inhibition [15]: Active
inhibition [16]: inactive
inhibition [17]: inactive
inhibition [18]: Active
p-STAT3(Y705) reduction (qualitative call) [5]: Active
inhibition [6]: Active
inhibition [19]: Active
inhibition [20]: Active
inhibition [21]: Active
Activity [22]: Active
Activity [23]: Active
Activity [24]: Active

O=C([O-])c1ccc(N(Cc2ccc(C3CCOCC3)cc2)C(=O)[C@H]2CCCN2S(=O)(=O)c2c(F)c(F)c(F)c(F)c2F)cc1O.[Na+]
solubility [1]: 123 µg/mL
solubility [2]: 117 µg/mL
Papp A→B [25]: 0.2 ×10⁻⁶ cm/s

C[C@H](C(=O)N(Cc1ccc(C2CCCCC2)cc1)c1ccc(C(=O)O)cc1Cl)N(C)S(=O)(=O)c1c(F)c(F)c(F)c(F)c1F
inhibition [26]: Active
inhibition [12]: Active
inhibition [27]: inactive
inhibition [28]: inactive
inhibition [29]: inactive
Activity [7]: Active
Activity [8]: Active
Activity [10]: inactive
Activity [13]: Active
Activity [14]: Active

CN(CC(=O)N(Cc1ccc(C2CCCCC2)cc1)c1ccc(C(=O)O)cc1Cl)S(=O)(=O)c1c(F)c(F)c(F)c(F)c1F
IC50 [30]: 8.6 to 14.4 µM
inhibition [12]: Active
Activity [7]: Active
Activity [8]: Active
Activity [10]: inactive
Activity [13]: Active
Activity [14]: Active

CN(CC(=O)N(Cc1ccc(C2CCCCC2)cc1)c1ccc(C(=O)NO)cc1)S(=O)(=O)c1c(F)c(F)c(F)c(F)c1F
solubility [1]: 0.3 µg/mL (≈ 0.48 µM)
solubility [2]: 74 µg/mL (≈ 118 µM)
half-life [3]: ≥ 17 min
half-life [4]: ≥ 17 min

C[C@@H](C(=O)N(Cc1ccc(C2CCCCC2)cc1)c1ccc(C(=O)O)c(O)c1)N(C)S(=O)(=O)c1c(F)c(F)c(F)c(F)c1F
inhibition [15]: Active
inhibition [16]: inactive
inhibition [17]: Active

C[C@H](C(=O)N(Cc1ccc(C2CCCCC2)cc1)c1ccc(C(=O)O)c(O)c1)N(C)S(=O)(=O)c1c(F)c(F)c(F)c(F)c1F [listing 2 of 2 here]
Activity [31]: Non-Toxic

O=C(O)c1ccc(N(Cc2ccc(C3CCCCC3)cc2)C(=O)[C@@H]2CCCN2S(=O)(=O)c2c(F)c(F)c(F)c(F)c2F)c(F)c1
half-life [3]: 54 min
half-life [4]: 26 min
Papp A→B [25]: 0.1 ×10⁻⁶ cm/s
